System: MS2 coat protein
Experiment: apparent Kd, MS2 coat protein; higher = weaker binding; RNA-MaP array; FMN 200 µM where present
Procedure, shortened: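 Stalled E. coli RNA polymerase produced the designs on Illumina sequencing-chip clusters. SNAP-549-labelled MS2 coat protein was added from 0.7 or 1.5 nM, doubling to 3 µM, without and then with constant ligand, in 100 mM Tris-HCl pH 7.5, 80 mM KCl, 4 mM MgCl2, BSA, DTT, yeast tRNA and Tween-20. The apparent Kd is the median of filtered per-cluster fits of green signal normalised to red-channel RNA signal and control-cluster median Fmax.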

[1] = designed as: OFF switch for flavin mononucleotide, no ligand
[2] = ligand present: flavin mononucleotide, designed as: OFF switch for flavin mononucleotide
[3] = designed as: ON switch for flavin mononucleotide, no ligand
[4] = ligand present: flavin mononucleotide, designed as: ON switch for flavin mononucleotide

Sequence | apparent Kd [1] [nM] | apparent Kd [2] [nM] | apparent Kd [3] [nM] | apparent Kd [4] [nM]
CCUAUGUAAGGAUAUAGCCACAUUACGAAUAAGUAGUGUGGCUAGAAGGUACAUGAGGAUCACCCAUGUAUGGG | 195 | 40.6 | – | –
ACAUACAUUCGAGGAUAUCGGUGAACAUAUUAACGAGAAGGCGAUAUAAUUUUUAAUCUUAUAAACAUGAGGAUCACCCAUGUA | – | – | 21.9 | 20.2
UCUUAUUGCAAGGAUAUGCAAAUUAUUAUUAAAGCAGAAGGUGCAACAUGAGGAUCACCCAUGUUUCCGGGAAA | 25.2 | 104 | – | –
UAUAUAUAGUAAGGAUAUGUAAUUAUUUUAGAAACAGAAGGUACUGACAUGAGGAUCACCCAUGUUUUAGUGUGGGCAUGUAGA | 90.4 | 147 | – | –
ACGGAGUCAGGAUAUUUAGAGCGUUGGCAAUGCUAGCGCAUGGAGAAGGGACAUGAGGAUCACCCAUGUUUGGA | 39.9 | 39.9 | – | –
AUGGACGUCGUAGGAUAUGUAGGAUAUUCCUACAUGAGGAUCACCCAUGUUGACAUGGAAGAAGGACAGAAGGACGAUGUCCAU | – | – | 199 | 4.47
UGUCGGAGCAGAGGAUAUUACAUGAGGAUCACCCAUGUAUGAACCAAUAGCUGGAAACAGCAAUGUAAGAAGGCUGCUCCGUCA | 11.9 | 167 | – | –
GUGACGAAUGUAGGAUAUGCUGAGGAAUACUCAGCAGAAGGACAUGAGGAUCACCCAUGUACUAAUAGUGAUAAUAAACGUCAC | 15.6 | 77.6 | – | –
UCGUGAAUAGAGGAUAUAUUAAUAUUUAAAACAAUAGAAGGCUAAACAUGAGGAUCACCCAUGUAAAUGGUUUU | 28.1 | 116 | – | –
AAACACGGACAUGAGGAUCACCCAUGUGGCGAAAGCCUAGGGAGAAGGCAGUAUGCAAAGCAUUCUGAGGAUAUUCAUACCGUG | – | – | 160 | 13.4
CUCAUGUCAGGAUAUCGUGCAGCUACCGAAAGGUAGCUGCACGAGAAGGGACAUGAGGAUCACCCAUGUAUGAA | 22.2 | 18.4 | – | –
UGACACAUGAGGGUCUCCCAUGACAUGAGGAUCACCCAUGUGCAGGAUAUACGUGUGAUGGUAUAGUAGAAGGGCACUCUAUGU | 46.4 | 65.8 | – | –
AGAAAUUAGUGAGGAUAUGCAUAAUUUGUAGCUGCAGAAGGCACGGACCACAAGACAUGAGGAUCACCCAUGUGGUAUUUAGAU | 26.8 | 28 | – | –
ACAUGCGGAUGAGGAUAUUCAUUUAUGAGGAUAGAAGAAGGCAUACAUGAGGAUCACCCAUGUAUACGCAUGAGGAUCCCUUAC | 39.1 | 41 | – | –
AUGCCUAAUGAGAAGGUGUGUAUAAAUUAUAUACAAGGAUAUCGGUCAAGCAUGAAAACAUGAGGAUCACCCAUGUUAAGGCAU | – | – | 7.77 | 6.72
GUCGAUCACCAGAAGGACAUGAGGAUCACCCAUGUAGGAUAUGGGUAAGACGUCACAUUGGCGUGCAAACGUUUGCGUUCGUAC | – | – | 11.9 | 6.42
AUUAAACAUGAGGAUCACCCAUGUCAACAAAGUCGAGGAUAUGGGCAAAUAAAUUAAGAACCAGAAGGCGAAUAAU | – | – | 435 | 40.5
AAGUCGCACCAGAAGGGUCAACCAAUAAAUUAGACAGGAUAUGGGCGAUAUGUAUGUCGCGACAUGAGGAUCACCCAUGUCCGG | – | – | 17.7 | 6.08
AGAUUGAAUGAGGAUAUCGAAGCGGGUACGAAGCGAGAAGGCAUGACAUGAGGAUCACCCAUGUAGUGUGGGUU | 465 | 435 | – | –
CUUUUGUGAGGAUAUCAGUAGUAAAUAUAUAAAAUUACUACUGAGAAGGCACAUGAGGAUCACCCAUGUUCCUC | 38.1 | 274 | – | –
GAUUAAUGCAAGGAUAUGCUAUUAUUUUAUUUUGCAGAAGGUGCAACAUGAGGAUCACCCAUGUUGGAGGGUAU | 19.8 | 29.8 | – | –
AAAAUGUGUACAUGAGGAUCACCCAUGUAUCGACUCCAAAGCAAGGAUAUGAUCAUGGGAAUUGGUCAGAAGGUGCAGGGUCUG | – | – | 205 | 25.8
UUGGAUAUCACAGGAUAUGCUAAGGAUACCUUAGCAGAAGGGUGAUCCAUCCUAUGGCUGUACAUGAGGAUCACCCAUGUGUCA | – | – | 246 | 73.6
AACGGGUGGGUAGGAUAUGGCUAUGUCUCAUUGCUAGAAGGACCAGCUGCUACAUGAGGAUCACCCAUGUCGUAGUGCAUCCAG | – | – | 88.2 | 13
UCUGGAGCAGGAUAUGCAUUCGUGCUUCGGCACGUAAGGUCACAUGAGGAUCACCCAUGUAGAAGGGCUCCAGA | 19.2 | 34 | – | –
GCACGGCAUGUAGGAUAUCGAGCGCCGGGCGCUCGAGAAGGACAUGAGGAUCACCCAUGUACUCUCAGUGAGAGAGUGCUGUGC | 18.7 | 31.8 | – | –
GUGCACAUUCGAGGAUAUCGGAGAGAGAUCGUUCGAGAAGGCGAUUCAUGAUGUAUUAUCCUGGACAUGAGGAUCACCCAUGUG | – | – | 105 | 89.3

Source: the EternaBench riboswitch data
